NR3A LBD binder: NR3A (human) ligand-binding domain modulation | NR3A LBD differential scanning fluorimetry, Tm shift; 0% = protein alone, 100% = glycine-bound protein | actives 2.5% (n = 340,000) | Tm shift relative to glycine control, % at 25 µM | AID 1259313;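 active = melting temperature shift of at least 10% of the positive control shift, at one fixed dose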
MT1-MMP act inh: MT1-MMP (human) activation inhibition; HT1080 RFP-PRO-GFP cells, GFP/RFP ratio fluorescence, overnight; percent of plate control window, DMSO zero; GFP/RFP ratio change, % at 20 µM; actives 0.061% (n = 360,000);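 active = GFP/RFP ratio change of at least 30% with cell ATP level not reduced by more than half and red fluorescence within 50% of control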
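Assay system: RFP-PRO-GFP reporter HT1080 cells; read-out basis: GFP/RFP fluorescence ratio; benchmarks: DMSO wells and RFP-L50D-GFP cells; doses: 20 µM single dose, 1% DMSO; schedule: overnight cell settling, then overnight compound exposure, 37 °C, 5% CO2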
SKN-1 block: inhibitors of C. elegans SKN-1; C. elegans VP596 Pgst-4::GFP/RFP ratio, acrylamide-induced, 24 h; inhibition, % at 21.8 µM; actives 0.49% (n = 360,000);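 active = interference check ratio from 0.5 to 1.5 plus GFP to RFP signal ratio inhibition reaching or exceeding a fixed threshold, cut at about 30% in these data, passing the limit was not always enough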
ADAM10 inh: inhibits human ADAM10; O14672; recombinant ADAM10, EDANS/DABCYL FRET peptide cleavage, 3 h; inhibition, % at 7 µM; actives 0.62% (n = 370,000); AID 720582;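 active = inhibition above a per-campaign cutoff equal to the mean of compounds falling between control-based bounds plus 3 SD, cut at about 20% in these data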;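 note: 0% = DMSO wells while the 100% control is not disclosed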
Target sequence (O14672 214-748 limits assumed): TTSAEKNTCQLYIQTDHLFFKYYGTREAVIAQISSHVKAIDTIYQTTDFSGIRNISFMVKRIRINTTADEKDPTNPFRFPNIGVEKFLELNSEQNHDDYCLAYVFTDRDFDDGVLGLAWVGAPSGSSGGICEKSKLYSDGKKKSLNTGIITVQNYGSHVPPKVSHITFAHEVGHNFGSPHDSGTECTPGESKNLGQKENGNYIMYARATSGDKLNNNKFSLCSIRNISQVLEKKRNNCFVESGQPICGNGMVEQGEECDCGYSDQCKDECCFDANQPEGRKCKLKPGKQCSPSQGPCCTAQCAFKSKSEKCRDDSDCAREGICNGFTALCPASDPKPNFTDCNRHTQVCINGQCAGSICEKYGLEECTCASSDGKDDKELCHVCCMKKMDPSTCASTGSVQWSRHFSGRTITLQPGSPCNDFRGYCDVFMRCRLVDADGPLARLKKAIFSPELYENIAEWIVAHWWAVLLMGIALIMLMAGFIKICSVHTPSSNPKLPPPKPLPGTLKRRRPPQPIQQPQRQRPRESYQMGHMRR
ADAM17 inh: inhibitors of human ADAM17. recombinant ADAM17, EDANS/DABCYL FRET peptide cleavage. inhibition, % at 6.95 µM. actives 0.83% (n = 370,000). AID 720648;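 active = inhibition above the mean of compounds lying between control limits plus 3 SD, set per campaign, cut at about 8.5% in these data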;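 note: 0% = DMSO-only wells as the low control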
MPTP block: blocks calcium-induced mitochondrial swelling; inhibition, % at 10 µM; actives 1.4% (n = 360,000); isolated mouse mitochondria, Ca2+ swelling absorbance, 30 min;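 active = inhibition of 50% or more, scaled per plate between neutral and stimulator controls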;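 note: 0% = DMSO wells given calcium and 100% = 1 mM EGTA wells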
Rh123 counter: mitochondrial membrane potential, counter-screen; shares compounds with MPTP block; isolated mitochondria, Rhodamine 123 fluorescence; inhibition, % at 10 µM; actives 78% (n = 5,000); AID 624504; in the data active = inhibition above about 22%;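 note: 0% = DMSO vehicle and 100% = positive control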
MPTP swell DR: dose response confirmation of mitochondrial permeability transition pore inhibitors; shares compounds with MPTP block; isolated mitochondria swelling, absorbance; IC50, µM; actives 58% (n = 780); in the data active = IC50 below about 20 µM
MPTP counter DR: active in counter-screen for permeability transition pore inhibitors. shares compounds with MPTP block. isolated mitochondria counterscreen, fluorescence read-out. IC50, µM. actives 49% (n = 780). AID 651564; in the data active = IC50 below about 80 µM
An asterisk follows results filed as active. This is a sample that favours compounds with a hit; in the whole collection about 4.7% have one here.

For Cc1ccc(-c2c(C)cc3oc(=O)cc(-c4ccccc4)c3c2C)cc1 the results were NR3A LBD binder -0.7, MT1-MMP act inh -0.1, SKN-1 block 7.1, ADAM10 inh -11.1, ADAM17 inh 0.1 and MPTP block -0.4.
`CCCCc1ccc(NC(=O)CC(C)C)cc1` gave NR3A LBD binder -2.2, MT1-MMP act inh -1.6, SKN-1 block 17.0, ADAM10 inh -0.5, ADAM17 inh 2.2 and MPTP block 8.4.
For COc1ccccc1C(=O)N/N=C/C(C)=C/c1ccccc1 the results were NR3A LBD binder 0.7, MT1-MMP act inh 3.1, SKN-1 block 13.6, ADAM10 inh -3.8, ADAM17 inh -2.6 and MPTP block 1.4.
O=C(NCc1ccccc1)c1cc(-c2cccc(O)c2)on1 was read as NR3A LBD binder -6.5, MT1-MMP act inh 0.7, SKN-1 block -4.1, ADAM10 inh -9.2, ADAM17 inh -0.8, MPTP block 112.6*, Rh123 counter 15.7, MPTP swell DR 4.28* and MPTP counter DR 18.6*.
`O=[N+]([O-])C(=C1NCCN1)C(Cl)=C(Cl)Cl` gave NR3A LBD binder -0.9, MT1-MMP act inh -0.3, SKN-1 block 0.1, ADAM10 inh 0.0, ADAM17 inh -2.5 and MPTP block -0.7.
For CCCCCCc1cc2cc(S(=O)(=O)c3ccc(F)c(Cl)c3)c(=O)oc2cc1O the results were NR3A LBD binder 33.2*, MT1-MMP act inh -23.1, SKN-1 block -9.1, ADAM10 inh -112.3, ADAM17 inh -30.6, MPTP block 79.0* and Rh123 counter 86.4*.
COc1cc(OC)cc(C(=O)NNc2nc3cc4c(cc3s2)OCO4)c1 was read as NR3A LBD binder -1.4, MT1-MMP act inh 2.3, SKN-1 block -5.5, ADAM10 inh -15.6, ADAM17 inh -7.1 and MPTP block 0.7.
`CCCc1cc(=O)oc2cc(C)cc(O)c12` gave NR3A LBD binder 0.3, MT1-MMP act inh 0.8, SKN-1 block 6.0, ADAM10 inh -3.1, ADAM17 inh -4.6, MPTP block 77.8* and Rh123 counter 77.9*.
Screening Cn1c2ccccc2c(=O)c2c(=O)n(C3CCCCCC3)c(C3CCCCC3)nc21 returned NR3A LBD binder -7.9, MT1-MMP act inh -14.1, SKN-1 block 19.2, ADAM10 inh -11.8, ADAM17 inh 5.6, MPTP block 87.9* and Rh123 counter 4.5.
`COc1ccc(NC(=O)Cn2nnc(C(=O)NCc3cccs3)c2N)cc1OC` gave NR3A LBD binder 0.1, MT1-MMP act inh -0.6, SKN-1 block 21.3, ADAM10 inh 1.1, ADAM17 inh 2.0 and MPTP block -0.5.
`Cc1ccc(S(=O)(=O)NCCC(=O)OCC(=O)N(Cc2ccccc2)C(C)(C)C)cc1C` gave NR3A LBD binder 0.6, MT1-MMP act inh -3.8, SKN-1 block 15.8, ADAM10 inh 10.2, ADAM17 inh 5.5 and MPTP block 0.0.
Screening COc1ccc(NC(C)C(=O)N/N=C/c2cc(Br)ccc2OC)cc1 (configuration not stated) returned NR3A LBD binder -9.5, MT1-MMP act inh 0.6, SKN-1 block -5.7, ADAM10 inh 7.8, ADAM17 inh -0.4 and MPTP block -1.9.
Screening CC(C)Nc1nc2nonc2nc1Nc1ccccc1 returned NR3A LBD binder 0.9, MT1-MMP act inh 1.3, SKN-1 block -4.0, ADAM10 inh 0.7, ADAM17 inh 2.6, MPTP block 91.3* and Rh123 counter 80.6*.
`CC1=NN(c2ccccc2)C(=O)/C1=C\c1ccc(Oc2ccc([N+](=O)[O-])cc2[N+](=O)[O-])cc1` gave NR3A LBD binder 3.6, MT1-MMP act inh 1.8, SKN-1 block -13.3, ADAM10 inh 6.0, ADAM17 inh 3.2, MPTP block 79.5* and Rh123 counter 69.8*.
Screening CC(C)CCN1C(=O)CC(NNC(=O)c2ccc(S(=O)(=O)N3CCCC3)cc2)C1=O (configuration not stated) returned NR3A LBD binder -0.9, MT1-MMP act inh -1.1, SKN-1 block 5.5, ADAM10 inh -0.4, ADAM17 inh -1.8 and MPTP block 3.4.
`Cc1ccc(/C=N/NC(=O)c2nnn(-c3nonc3N)c2CSc2ccccc2)o1` gave NR3A LBD binder -3.8, MT1-MMP act inh -1.1, SKN-1 block 10.1, ADAM10 inh -1.8, ADAM17 inh 1.0 and MPTP block 1.9.
`S=C(Nc1ccc(Oc2ccc(NC(=S)NC3CCCCC3)cc2)cc1)NC1CCCCC1` gave NR3A LBD binder 31.9*, MT1-MMP act inh -0.1, SKN-1 block 2.7, ADAM10 inh 11.2, ADAM17 inh 3.0, MPTP block 70.4* and Rh123 counter 52.0*.
Screening CC(=O)c1ccc(Oc2cc(-c3ccccc3)nc(-c3ccccc3)n2)cc1 returned NR3A LBD binder 2.7, MT1-MMP act inh 0.6, SKN-1 block 13.4, ADAM10 inh -4.7, ADAM17 inh -0.6, MPTP block 52.8*, Rh123 counter -1.1, MPTP swell DR >100 and MPTP counter DR >80.
Screening COc1nc(Cc2ccc(Cl)cc2)nc2ccccc12 returned NR3A LBD binder -1.9, MT1-MMP act inh -4.0, SKN-1 block 20.5, ADAM10 inh 1.0, ADAM17 inh 0.8 and MPTP block 3.6.
For Fc1ccc(Oc2nnnn2-c2ccccc2)cc1 the results were NR3A LBD binder 1.1, MT1-MMP act inh -0.3, SKN-1 block 7.3, ADAM10 inh -8.8, ADAM17 inh -5.8 and MPTP block -1.2.
`CSc1ccccc1NC(=O)Nc1ccc(Cl)cc1` gave NR3A LBD binder 3.0, MT1-MMP act inh 1.8, SKN-1 block 16.2, ADAM10 inh 7.3, ADAM17 inh 1.1, MPTP block 92.4* and Rh123 counter 75.2*.
CCc1ccc(CCNC(=O)OC2CCC23CCC(c2ccccc2)CC3)cc1 (configuration not stated) was read as ADAM10 inh 1.3 and ADAM17 inh -1.6.
For O=C(COC(=O)CCc1ccc(S(=O)(=O)N2CCCCC2)cc1)Nc1ccc2c(c1)OCO2 the results were NR3A LBD binder -1.3, MT1-MMP act inh -1.5, SKN-1 block -11.2, ADAM10 inh 16.8, ADAM17 inh 8.4 and MPTP block -0.9.
